Drawing on ChEMBL document CHEMBL1157240, “Caminosides B-D, antimicrobial glycolipids isolated from the marine sponge Caminus sphaeroconia” (J Nat Prod, 2006), this text covers IC50, Activity and MIC for three compounds.

Assay [1] relates to Escherichia coli. Description: Antimicrobial activity against enteropathogenic Escherichia coli assessed as inhibition of type 3 secretion by gel electrophoresis. In kind it is functional, organism-based. The method, boiled down: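 EPEC cultured 24 h with test material, then centrifuged to give a bacterial pellet and a supernatant holding all secreted proteins. The pellet was inspected by eye, and samples that clearly shrank it were excluded as having general antibiotic or cytotoxic action.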

Assay [2] concerns Stenotrophomonas maltophilia. Briefly: Antimicrobial activity against Xanthomonas maltophilia assessed per disk. In kind it is functional.
A further assay concerns Staphylococcus aureus. Description: Antimicrobial activity against methicillin-resistant Staphylococcus aureus assessed per disk. It counts as functional.
A further assay concerns Globisporangium ultimum. Briefly: Antimicrobial activity against Pythium ultimum assessed per disk. In kind it is functional.
A further assay concerns Enterococcus. Description: Antimicrobial activity against vancomycin-resistant Enterococcus assessed per disk. In kind it is functional.
In assay [3] the test system is Escherichia coli. Briefly: Antimicrobial activity against Escherichia coli. It counts as functional, organism-based.

Each structure is given as a SMILES string. Active and inactive are the calls of the source. The calls are words filed in the database; no cut-off is given here. Where only a bound is given, the exact number is not on record here.

Consider `CCCCCCCCC[C@H](CCCCCCCC(C)=O)O[C@@H]1O[C@H](CO)[C@@H](O)[C@H](O)[C@H]1O[C@@H]1O[C@H](CO[C@@H]2O[C@H](C)[C@H](O)[C@H](O)[C@@H]2O)[C@@H](OC(C)=O)[C@H](OC(=O)CCC)[C@H]1O[C@@H]1O[C@@H](C)[C@H](O)[C@@H](OC(=O)CCC)[C@@H]1O`, for which the IC50 in the assay on Escherichia coli [1] was found to be 20 µM.

For `CCCCCCCCC[C@H](CCCCCCCC(C)=O)O[C@@H]1O[C@H](COC(C)=O)[C@@H](OC(C)=O)[C@H](OC(C)=O)[C@H]1O[C@@H]1O[C@H](CO[C@@H]2O[C@H](C)[C@H](OC(C)=O)[C@H](OC(C)=O)[C@@H]2OC(C)=O)[C@@H](OC(C)=O)[C@H](OC(=O)CCC)[C@H]1O[C@@H]1O[C@@H](C)[C@H](OC(C)=O)[C@@H](OC(C)=O)[C@@H]1OC(C)=O` [CAMINOSIDE A PERACETATE], the outcome in the assay on Escherichia coli [1] was inactive. Also, the MIC in assay [2] is over 25 µg; with Staphylococcus aureus, over 100 µg; in the assay on Globisporangium ultimum, over 100 µg; in the assay on Enterococcus, over 100 µg.

Consider `CCCCCCCCC[C@H](CCCCCCCC(C)=O)O[C@@H]1O[C@H](CO)[C@@H](O)[C@H](O)[C@H]1O[C@@H]1O[C@H](CO[C@@H]2O[C@H](C)[C@H](O)[C@H](O)[C@@H]2O)[C@@H](OC(C)=O)[C@H](OC(=O)CCC)[C@H]1O[C@@H]1O[C@@H](C)[C@H](O)[C@@H](O)[C@@H]1O` [CAMINOSIDES A], for which the result in the assay on Escherichia coli [1] was Active. For the same compound, the half-maximal inhibitory concentration (IC50) in the assay on Escherichia coli [1] stood at 20 µM. Moreover, the MIC in assay [2] was 25 µg; against Staphylococcus aureus it was 12.5 µg; in the assay with Globisporangium ultimum it was 50 µg; in the assay with Enterococcus, 12.5 µg. For the same compound, in the assay with Escherichia coli [3], the result was inactive.
